Measurements published in ChEMBL document CHEMBL1123436, “Comparative toxicities and analgesic activities of three monomethylated analogues of acetaminophen” (J Med Chem, 1986).

Legend:
Mus musculus [1] = experiment: Urinary Metabolic (3-(methylthio)acetaminophen) profile in the mouse 24 h after dose of 3 mmol/kg of the compound; format: ADME, organism-based, Urine; settings: in vivo
Mus musculus [2] = experiment: Urinary Metabolic (acetaminophen-3-mecapturate) profile in the mouse 24 hr after dose of 3 mmol/kg of the compound; format: ADME, organism-based, Urine; settings: in vivo
Mus musculus [3] = experiment: Urinary Metabolic (3-cysteinnylacetaminophen) profile in the mouse 24 hr after dose of 3 mmol/kg of the compound; format: ADME, organism-based, Urine; settings: in vivo
Mus musculus [4] = experiment: Urinary Metabolic (3-hydroxyacetaminophen) profile in the mouse 24 h after dose of 3 mmol/kg of the compound; format: ADME, organism-based, Urine; settings: in vivo
Mus musculus [5] = experiment: Time course of Distribution of Radioactivity in Mice Liver after 3 mmol/kg dose of the Compound after 3 h; format: ADME, organism-based; settings: in vivo
Summary of the method: (§1)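 Groups of 12 mice given [acetyl-14C]-labelled drug ip, 3 mmol/kg (0.45 mCi/mmol), housed individually with urine/feces separation. Four killed at each of 1, 3 and 24 h by exsanguination. Tissues (~100 mg) digested in Soluene 350; blood digested and peroxide-bleached; feces freeze-dried, rehydrated, digested and bleached. Scintillation counting; nmol equiv/mg tissue or per mL blood/urine, means ± SE (N = 4).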

Mus musculus [6] = experiment: Time course of Distribution of Radioactivity in Mice kidney after 3 mmol/kg dose of the Compound after 1 h; format: ADME, organism-based; settings: in vivo; summary of the method: as §1
Mus musculus [7] = experiment: Time course of Distribution of Radioactivity in Mice kidney after 3 mmol/kg dose of the Compound after 24 h; format: ADME, organism-based; settings: in vivo; summary of the method: as §1
Mus musculus [8] = experiment: Time course of Distribution of Radioactivity in Mice kidney after 3 mmol/kg dose of the Compound after 3 h; format: ADME, organism-based; settings: in vivo; summary of the method: as §1
Mus musculus [9] = experiment: Urinary Metabolic (3-methoxyacetaminophen) profile in the mouse 24 hr after dose of 3 mmol/kg of the compound; format: ADME, organism-based, Urine; settings: in vivo
Mus musculus [10] = experiment: Urinary Metabolic (Acetaminophen) profile in the mouse 24 h after dose of 3 mmol/kg of the compound; format: ADME, organism-based, Urine; settings: in vivo
Mus musculus [11] = experiment: Time course of Distribution of Radioactivity in Mice brain after 3 mmol/kg dose of the Compound after 1 h; format: ADME, organism-based; settings: in vivo; summary of the method: as §1
Mus musculus [12] = experiment: Time course of Distribution of Radioactivity in Mice brain after 3 mmol/kg dose of the Compound after 24 h; format: ADME, organism-based; settings: in vivo; summary of the method: as §1
Mus musculus [13] = experiment: Time course of Distribution of Radioactivity in Mice brain after 3 mmol/kg dose of the Compound after 3 h; format: ADME, organism-based; settings: in vivo; summary of the method: as §1
Mus musculus [14] = experiment: Time course of Distribution of Radioactivity in Mice feces after 3 mmol/kg dose of the Compound after 1 hr; format: ADME, organism-based; settings: in vivo; summary of the method: as §1
Mus musculus [15] = experiment: Time course of Distribution of Radioactivity in Mice feces after 3 mmol/kg dose of the Compound after 24 h; format: ADME, organism-based; settings: in vivo; summary of the method: as §1
Mus musculus [16] = experiment: Time course of Distribution of Radioactivity in Mice feces after 3 mmol/kg dose of the Compound after 3 h; format: ADME, organism-based; settings: in vivo; summary of the method: as §1
Mus musculus [17] = experiment: Time course of Distribution of Radioactivity in Mice intestine after 3 mmol/kg dose of the Compound after 24 h; format: ADME, organism-based; settings: in vivo; summary of the method: as §1
Mus musculus [18] = experiment: Time course of Distribution of Radioactivity in Mice intestine after 3 mmol/kg dose of the Compound after 3 h; format: ADME, organism-based; settings: in vivo; summary of the method: as §1
Mus musculus [19] = experiment: Time course of Distribution of Radioactivity in Mice intestine after 3 mmol/kg dose of the Compound after 1 h; format: ADME, organism-based; settings: in vivo; summary of the method: as §1
Mus musculus [20] = experiment: Time course of Distribution of Radioactivity in Mice lungs/heart after 3 mmol/kg dose of the Compound after 1 h; format: ADME, organism-based, Lung; settings: in vivo; summary of the method: as §1
Mus musculus [21] = experiment: Time course of Distribution of Radioactivity in Mice lungs/heart after 3 mmol/kg dose of the Compound after 24 h; format: ADME, organism-based, Lung; settings: in vivo; summary of the method: as §1
Mus musculus [22] = experiment: Time course of Distribution of Radioactivity in Mice lungs/heart after 3 mmol/kg dose of the Compound after 3 h; format: ADME, organism-based, Lung; settings: in vivo; summary of the method: as §1
Mus musculus [23] = experiment: Time course of Distribution of Radioactivity in Mice spleen after 3 mmol/kg dose of the Compound after 1 h; format: ADME, organism-based; settings: in vivo; summary of the method: as §1
Mus musculus [24] = experiment: Time course of Distribution of Radioactivity in Mice spleen after 3 mmol/kg dose of the Compound after 24 h; format: ADME, organism-based; settings: in vivo; summary of the method: as §1
Mus musculus [25] = experiment: Time course of Distribution of Radioactivity in Mice spleen after 3 mmol/kg dose of the Compound after 3 h; format: ADME, organism-based; settings: in vivo; summary of the method: as §1
Mus musculus [26] = experiment: Time course of Distribution of Radioactivity in Mice stomach after 3 mmol/kg dose of the Compound after 1 h; format: ADME, organism-based; settings: in vivo; summary of the method: as §1
Mus musculus [27] = experiment: Time course of Distribution of Radioactivity in Mice stomach after 3 mmol/kg dose of the Compound after 24 h; format: ADME, organism-based; settings: in vivo; summary of the method: as §1
Mus musculus [28] = experiment: Time course of Distribution of Radioactivity in Mice Liver after 3 mmol/kg dose of the Compound after 1 h; format: ADME, organism-based; settings: in vivo; summary of the method: as §1
Mus musculus [29] = experiment: Time course of Distribution of Radioactivity in Mice Urine after 3 mmol/kg dose of the Compound after 1 h; format: ADME, organism-based; settings: in vivo; summary of the method: as §1
Mus musculus [30] = experiment: Time course of Distribution of Radioactivity in Mice Urine after 3 mmol/kg dose of the Compound after 24 h; format: ADME, organism-based; settings: in vivo; summary of the method: as §1
Mus musculus [31] = experiment: Time course of Distribution of Radioactivity in Mice Urine after 3 mmol/kg dose of the Compound after 3 h; format: ADME, organism-based; settings: in vivo; summary of the method: as §1
Mus musculus [32] = experiment: Time course of Distribution of Radioactivity in Mice blood after 3 mmol/kg dose of the Compound after 1 h; format: ADME, organism-based; settings: in vivo; summary of the method: as §1
Mus musculus [33] = experiment: Time course of Distribution of Radioactivity in Mice blood after 3 mmol/kg dose of the Compound after 24 h; format: ADME, organism-based; settings: in vivo; summary of the method: as §1
Mus musculus [34] = organism: Mus musculus; experiment: Analgesic activity determined in mice using the Bradykinin-induced Writhing test; format: functional
Summary of the method: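 Male CD1 mice (15–20 g), test drug given orally 15 min before bradykinin ip (4 μg in 0.2 mL sterile water), then a second bradykinin injection (0.2 μg/0.1 mL) 15 min later. Writhing was scored over the next 10 min, with control groups of 10 mice. ED50 was derived by log-probit analysis from at least five doses, with 95% limits.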

Mus musculus [35] = experiment: (§2) Hepatotoxicity in Swiss-Webster Mice Caused by compound at 400 mg/kg (i.p.) dose; format: functional; settings: route intraperitoneal
Summary of the method: (§3)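 Male Swiss-Webster mice (20 g), groups of 10, were given a single ip dose of drug in saline with no pretreatment. Survivors were decapitated at 24 h and counted. Plasma ALT was measured, and liver sections (formalin-fixed, paraffin, H&E) were scored for necrosis severity in survivors. Values are means ± SE.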

Mus musculus [36] = experiment: (§4) Hepatotoxicity in Swiss-Webster Mice Caused by compound at 750 mg/kg (i.p.) dose; format: functional; settings: route intraperitoneal; summary of the method: as §3
Mus musculus [37] = experiment: Hepatotoxicity in Swiss-Webster Mice Caused by compound at 400 mg/kg (i.p.) dose; 8/10; format: functional; settings: route intraperitoneal; summary of the method: as §3
Mus musculus [38] = experiment: as §2; format: functional, organism-based; parameters: dose 400 mg/kg; summary of the method: as §3
Mus musculus [39] = experiment: as §4; format: functional, organism-based; parameters: dose 750 mg/kg; summary of the method: as §3
Mus musculus [40] = experiment: Hepatotoxicity in Swiss-Webster Mice Caused by compound at 750 mg/kg (i.p.) dose; 4/10; format: functional; settings: route intraperitoneal; summary of the method: as §3
Mus musculus [41] = experiment: Time course of Distribution of Radioactivity in Mice blood after 3 mmol/kg dose of the Compound after 3 h; format: ADME, organism-based; settings: in vivo; summary of the method: as §1
Mus musculus [42] = experiment: Time course of Distribution of Radioactivity in Mice stomach after 3 mmol/kg dose of the Compound after 3 h; format: ADME, organism-based; settings: in vivo; summary of the method: as §1
Mus musculus [43] = experiment: Time course of Distribution of Radioactivity in Mice Liver after 3 mmol/kg dose of the Compound after 24 h; format: ADME, organism-based; settings: in vivo; summary of the method: as §1

Which Administered dose (Mus musculus [1]) does the source give for `CC(=O)Nc1ccc(O)cc1` [ACETAMINOPHEN] here?
Its Administered dose is 2.3%.

And the Administered dose (Mus musculus [2])?
Its Administered dose is 2%.

What about the Administered dose (Mus musculus [3]) of the same compound?
Its Administered dose is 18.5%.

What about the Administered dose (Mus musculus [4]) of the same compound?
The Administered dose was 0.4%.

And the Radioactivity (Mus musculus [5])?
The Radioactivity was 0.73 nM equiv (mg of tissue)-1.

And the Radioactivity (Mus musculus [6])?
Its Radioactivity is 2.45 nM equiv (mg of tissue)-1.

What about the Radioactivity (Mus musculus [7]) of the same compound?
Its Radioactivity is 0.21 nM equiv (mg of tissue)-1.

And the Radioactivity (Mus musculus [8])?
The Radioactivity was 1.19 nM equiv (mg of tissue)-1.

And the Administered dose (Mus musculus [9])?
The Administered dose was 1.1%.

And the Administered dose (Mus musculus [10])?
The Administered dose was 68.8%.

What about the Radioactivity (Mus musculus [11]) of the same compound?
The Radioactivity was 1.22 nM equiv (mg of tissue)-1.

And the Radioactivity (Mus musculus [12])?
Its Radioactivity is 0.05 nM equiv (mg of tissue)-1.

What about the Radioactivity (Mus musculus [13]) of the same compound?
Its Radioactivity is 0.24 nM equiv (mg of tissue)-1.

What about the Radioactivity (Mus musculus [14]) of the same compound?
Its Radioactivity is 0.09 nM equiv mg-1.

And the Radioactivity (Mus musculus [15])?
Its Radioactivity is 15.3 nM equiv mg-1.

And the Radioactivity (Mus musculus [16])?
Its Radioactivity is 1.52 nM equiv mg-1.

What about the Radioactivity (Mus musculus [17]) of the same compound?
The Radioactivity was 0.92 nM equiv (mg of tissue)-1.

What about the Radioactivity (Mus musculus [18]) of the same compound?
Its Radioactivity is 1.08 nM equiv (mg of tissue)-1.

And the Radioactivity (Mus musculus [19])?
The Radioactivity was 2.19 nM equiv (mg of tissue)-1.

And the Radioactivity (Mus musculus [20])?
Its Radioactivity is 1.13 nM equiv (mg of tissue)-1.

And the Radioactivity (Mus musculus [21])?
The Radioactivity was 0.11 nM equiv (mg of tissue)-1.

What about the Radioactivity (Mus musculus [22]) of the same compound?
The Radioactivity was 0.2 nM equiv (mg of tissue)-1.

And the Radioactivity (Mus musculus [23])?
The Radioactivity was 1.55 nM equiv (mg of tissue)-1.

What about the Radioactivity (Mus musculus [24]) of the same compound?
The Radioactivity was 0.04 nM equiv (mg of tissue)-1.

And the Radioactivity (Mus musculus [25])?
The Radioactivity was 0.29 nM equiv (mg of tissue)-1.

And the Radioactivity (Mus musculus [26])?
The Radioactivity was 1.13 nM equiv (mg of tissue)-1.

And the Radioactivity (Mus musculus [27])?
Its Radioactivity is 0.15 nM equiv (mg of tissue)-1.

What about the Radioactivity (Mus musculus [28]) of the same compound?
Its Radioactivity is 2.89 nM equiv (mg of tissue)-1.

What about the Radioactivity (Mus musculus [29]) of the same compound?
Its Radioactivity is 12.4 nM equiv (ml of urine)-1.

And the Radioactivity (Mus musculus [30])?
Its Radioactivity is 6005 nM equiv (ml of urine)-1.

What about the Radioactivity (Mus musculus [31]) of the same compound?
Its Radioactivity is 3880 nM equiv (ml of urine)-1.

What about the Radioactivity (Mus musculus [32]) of the same compound?
The Radioactivity was 1605 nM equiv (ml of blood)-1.

And the Radioactivity (Mus musculus [33])?
The Radioactivity was 19.2 nM equiv (ml of blood)-1.

And the ED50 (Mus musculus [34])?
Its ED50 is 84.3 mg/kg.

And the “Hepatic necrosis in survivors” value (Mus musculus [35])?
The value was 1.13.

And the “Hepatic necrosis in survivors” value (Mus musculus [36])?
Its value is 3.25.

And the “Survivors at 24 h” value (Mus musculus [37])?
The value was 8.

What about the Plasma ALT at 24 h (Mus musculus [38]) of the same compound?
The Plasma ALT at 24 h was 1550 mU ml-1.

And the Plasma ALT at 24 h (Mus musculus [39])?
Its Plasma ALT at 24 h is 4030 mU ml-1.

And the “Survivors at 24 h” value (Mus musculus [40])?
Its value is 4.

And the Radioactivity (Mus musculus [41])?
The Radioactivity was 544 nM equiv (ml of blood)-1.

What about the Radioactivity (Mus musculus [42]) of the same compound?
The Radioactivity was 0.71 nM equiv (mg of tissue)-1.

And the Radioactivity (Mus musculus [43])?
Its Radioactivity is 0.58 nM equiv (mg of tissue)-1.
